# Publication PMC3677027 (The Biochemical journal, 2012)
# “Also recorded” adds a separate entry of the source. Ends that are not written are not given here.
# B1: ephrin-A5: natural ephrin ligand of EphA4, used as Fc fusion (R&D Systems) (protein)
# chain: QDPGSKAVADRYAVYWNSSNPRFQRGDYHIDVCINDYLDVFCPHYEDSVPEDKTERYVLYMVNFDGYSACDHTSKGFKRWECNRPHSPNGPLKFSEKFQLFTPFSLGFEFRPGREYFYISSAIPDNGRRSCLKLKVFVRPTNSCMKTIGVHDRVFDVNDKVENSLEPADDTVHESAEPSRGEN
# modifications: left off: Fc, end not stated, kept
# Experiments:
# EphA4 AP = EphA4 AP (Homo sapiens, UniProt P54764); assay: ELISA inhibition of EphA4 AP binding to immobilized ephrin-A5 Fc; conditions: for IC50 value relative to unmodified KYL (in words): KYL alanine scan, ELISA, 0.05 nM EphA4 AP, ephrin-A5 Fc immobilized
# Summary of the method: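 Peptides (purity ≥85%) were made as 10 mM DMSO stocks and tested at varied concentrations. Each was incubated for 3 h with 0.05 nM EphA4 AP in protein A wells precoated with 1 µg/ml ephrin-A5 Fc. Bound AP was quantified with p-nitrophenyl phosphate substrate in SEAP buffer, read as absorbance at 405 nm, and inhibition was computed from that signal.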
# [1] = Peptide stability in mouse serum; format: in vitro ADME; conditions: 37°C, ELISA read-out of residual antagonistic activity
# Summary of the method: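 Peptide at 100, 200 or 500 µM (depending on peptide) was held in mouse serum at 37 °C and sampled over time. Samples were diluted 1:20 into protein A wells carrying 1 µg/ml ephrin-A5 Fc, with 0.05 nM EphA4 AP, for 30 min at 4 °C. Bound AP was read as OD405 and normalised: peptide-free serum = 0, unincubated peptide = 1.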
# [2] = biological target: EphA4 ephrin-binding domain (residues 29-209) (human, UniProt P54764-1 29-209); assay: ITC
# EphA4 Fc = EphA4 Fc (UniProt Q03137 20-547); assay: ELISA
# I39A EphA4 AP mutant = I39A EphA4 AP mutant (Homo sapiens, UniProt P54764, I67A); assay: ELISA binding to immobilized ephrin-A5 Fc
# Summary of the method: (§1)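 Wild-type and mutant human EphA4 ephrin-binding domain–AP fusions were secreted from transfected HEK293T cells into Opti-MEM, and the medium was concentrated about 50-fold. Protein amount was estimated from AP activity. Ephrin-A5 Fc was captured at 0.5 µg/ml on protein A wells (1 h, RT, TBS/0.01% Tween 20), then EphA4 AP was added for 1 h. Bound AP was read with pNPP in SEAP buffer (pH 9.8) at OD405, minus Fc-only wells.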
# V129A EphA4 AP mutant = V129A EphA4 AP mutant (Homo sapiens, UniProt P54764, V157A); assay: ELISA binding to immobilized ephrin-A5 Fc
# Summary of the method: as §1
# D33A EphA4 AP mutant = D33A EphA4 AP mutant (Homo sapiens, UniProt P54764, D61A); assay: ELISA binding to immobilized ephrin-A5 Fc
# Summary of the method: as §1
# M136A EphA4 AP mutant = M136A EphA4 AP mutant (Homo sapiens, UniProt P54764, M164A); assay: ELISA binding to immobilized ephrin-A5 Fc
# Summary of the method: as §1
# A165S EphA4 AP mutant = A165S EphA4 AP mutant (Homo sapiens, UniProt P54764, A193S); assay: ELISA binding to immobilized ephrin-A5 Fc
# Summary of the method: as §1
# S30A EphA4 AP mutant = S30A EphA4 AP mutant (Homo sapiens, UniProt P54764, S58A); assay: ELISA binding to immobilized ephrin-A5 Fc
# Summary of the method: as §1
# M32A EphA4 AP mutant = M32A EphA4 AP mutant (Homo sapiens, UniProt P54764, M60A); assay: ELISA binding to immobilized ephrin-A5 Fc
# Summary of the method: as §1
# G132V EphA4 AP mutant = G132V EphA4 AP mutant (Homo sapiens, UniProt P54764, G160V); assay: ELISA binding to immobilized ephrin-A5 Fc
# Summary of the method: as §1
# T76A EphA4 AP mutant = T76A EphA4 AP mutant (Homo sapiens, UniProt P54764, T104A); assay: ELISA binding to immobilized ephrin-A5 Fc
# Summary of the method: as §1
# D123A EphA4 AP mutant = D123A EphA4 AP mutant (Homo sapiens, UniProt P54764, D151A); assay: ELISA binding to immobilized ephrin-A5 Fc
# Summary of the method: as §1
# R134A EphA4 AP mutant = R134A EphA4 AP mutant (Homo sapiens, UniProt P54764, R162A); assay: ELISA binding to immobilized ephrin-A5 Fc
# Summary of the method: as §1
# I131A EphA4 AP mutant = I131A EphA4 AP mutant (Homo sapiens, UniProt P54764, I159A); assay: ELISA binding to immobilized ephrin-A5 Fc
# Summary of the method: as §1
# T41A EphA4 AP mutant = T41A EphA4 AP mutant (Homo sapiens, UniProt P54764, T69A); assay: ELISA binding to immobilized ephrin-A5 Fc
# Summary of the method: as §1
# I31A EphA4 AP mutant = I31A EphA4 AP mutant (Homo sapiens, UniProt P54764, I59A); assay: ELISA binding to immobilized ephrin-A5 Fc
# Summary of the method: as §1
# Q43A EphA4 AP mutant = Q43A EphA4 AP mutant (Homo sapiens, UniProt P54764, Q71A); assay: ELISA binding to immobilized ephrin-A5 Fc
# Summary of the method: as §1
# F126A EphA4 AP mutant = F126A EphA4 AP mutant (Homo sapiens, UniProt P54764, F154A); assay: ELISA binding to immobilized ephrin-A5 Fc
# Summary of the method: as §1
# [3] = read-out: inhibition of EphA4 AP binding to ephrin-A5 Fc
# EphA4 AP, sequence (P54764 30-209 limits assumed): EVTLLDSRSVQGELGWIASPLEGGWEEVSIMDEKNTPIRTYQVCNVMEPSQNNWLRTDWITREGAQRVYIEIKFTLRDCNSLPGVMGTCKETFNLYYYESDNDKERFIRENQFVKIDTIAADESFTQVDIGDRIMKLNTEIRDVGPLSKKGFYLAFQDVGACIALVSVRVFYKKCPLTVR
# EphA4 ephrin-binding domain (residues 29-209), sequence (P54764 29-209): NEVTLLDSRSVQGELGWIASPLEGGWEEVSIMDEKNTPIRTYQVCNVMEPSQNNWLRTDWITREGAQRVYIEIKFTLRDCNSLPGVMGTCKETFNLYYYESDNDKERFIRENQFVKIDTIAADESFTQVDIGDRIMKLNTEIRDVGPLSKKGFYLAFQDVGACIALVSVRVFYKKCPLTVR
# T41A EphA4 AP mutant, sequence (P54764 30-209 T69A): as the sequence (P54764 30-209 limits assumed) above, with T40A counted along it
# M32A EphA4 AP mutant, sequence (P54764 30-209 M60A): as the sequence (P54764 30-209 limits assumed) above, with M31A counted along it
# EphA4 Fc, sequence (Q03137 20-547): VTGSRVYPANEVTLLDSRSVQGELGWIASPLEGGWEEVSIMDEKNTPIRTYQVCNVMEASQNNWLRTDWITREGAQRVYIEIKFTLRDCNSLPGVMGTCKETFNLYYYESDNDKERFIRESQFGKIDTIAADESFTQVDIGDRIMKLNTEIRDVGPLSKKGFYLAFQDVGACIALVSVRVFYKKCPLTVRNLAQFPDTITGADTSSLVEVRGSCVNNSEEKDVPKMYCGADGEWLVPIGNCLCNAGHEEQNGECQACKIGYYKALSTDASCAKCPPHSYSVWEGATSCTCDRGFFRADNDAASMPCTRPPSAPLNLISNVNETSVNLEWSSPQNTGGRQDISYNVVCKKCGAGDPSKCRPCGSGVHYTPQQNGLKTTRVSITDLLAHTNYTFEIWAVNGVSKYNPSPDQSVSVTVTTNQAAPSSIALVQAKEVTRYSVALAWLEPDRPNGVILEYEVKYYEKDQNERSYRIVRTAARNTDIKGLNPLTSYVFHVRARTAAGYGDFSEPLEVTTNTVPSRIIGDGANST
# D123A EphA4 AP mutant, sequence (P54764 30-209 D151A): as the sequence (P54764 30-209 limits assumed) above, with D122A counted along it
# T76A EphA4 AP mutant, sequence (P54764 30-209 T104A): as the sequence (P54764 30-209 limits assumed) above, with T75A counted along it
# R134A EphA4 AP mutant, sequence (P54764 30-209 R162A): as the sequence (P54764 30-209 limits assumed) above, with R133A counted along it
# S30A EphA4 AP mutant, sequence (P54764 30-209 S58A): as the sequence (P54764 30-209 limits assumed) above, with S29A counted along it
# F126A EphA4 AP mutant, sequence (P54764 30-209 F154A): as the sequence (P54764 30-209 limits assumed) above, with F125A counted along it
# M136A EphA4 AP mutant, sequence (P54764 30-209 M164A): as the sequence (P54764 30-209 limits assumed) above, with M135A counted along it
# A165S EphA4 AP mutant, sequence (P54764 30-209 A193S): as the sequence (P54764 30-209 limits assumed) above, with A164S counted along it
# I39A EphA4 AP mutant, sequence (P54764 30-209 I67A): as the sequence (P54764 30-209 limits assumed) above, with I38A counted along it
# I131A EphA4 AP mutant, sequence (P54764 30-209 I159A): as the sequence (P54764 30-209 limits assumed) above, with I130A counted along it
# I31A EphA4 AP mutant, sequence (P54764 30-209 I59A): as the sequence (P54764 30-209 limits assumed) above, with I30A counted along it
# G132V EphA4 AP mutant, sequence (P54764 30-209 G160V): as the sequence (P54764 30-209 limits assumed) above, with G131V counted along it
# V129A EphA4 AP mutant, sequence (P54764 30-209 V157A): as the sequence (P54764 30-209 limits assumed) above, with V128A counted along it
# D33A EphA4 AP mutant, sequence (P54764 30-209 D61A): as the sequence (P54764 30-209 limits assumed) above, with D32A counted along it
# Q43A EphA4 AP mutant, sequence (P54764 30-209 Q71A): as the sequence (P54764 30-209 limits assumed) above, with Q42A counted along it
molecule,measurement,setting,value
KYLPYWPVLASL [KYL-Ala10],IC50 value relative to unmodified KYL (in words),EphA4 AP,comparable to that of unmodified KYL
KYLPYWPVLSAL [KYL-Ala11],IC50 value relative to unmodified KYL (in words),EphA4 AP,comparable to that of unmodified KYL
KYLPYWPVLSSL [KYL],inhibition at 5 µM,EphA4 AP; [3],~80%
VTMEAINLAFPG [VTM],inhibition at 25 µM,EphA4 AP; [3],~80%
same,relative stability in mouse serum (in words),[1],more stable than KYL and APY
VTMEAINLAFPG [VTM peptide],Kd,[2],4700 ± 100 nM
VTMEAINLAFPA [VTM-Ala12],fold reduction of inhibitory potency against unmodified VTM,EphA4 Fc,< 2 fold
KYLPYWPVLSSL [KYL peptide],Kd,[2],850 ± 150 nM
B1,effect of mutation on ephrin-A5 binding (in words),I39A EphA4 AP mutant,do not substantially affect
same,effect of mutation on ephrin-A5 binding (in words),V129A EphA4 AP mutant,do not substantially affect
same,effect of mutation on ephrin-A5 binding (in words),D33A EphA4 AP mutant,also affect ephrin-A5 binding
same,effect of mutation on ephrin-A5 binding (in words),M136A EphA4 AP mutant,also affect ephrin-A5 binding
same,effect of mutation on ephrin-A5 binding (in words),A165S EphA4 AP mutant,also affect ephrin-A5 binding
same,effect of mutation on ephrin-A5 binding (in words),S30A EphA4 AP mutant,do not substantially affect
same,effect of mutation on ephrin-A5 binding (in words),M32A EphA4 AP mutant,also affect ephrin-A5 binding
same,effect of mutation on ephrin-A5 binding (in words),G132V EphA4 AP mutant,do not substantially affect
same,effect of mutation on ephrin-A5 binding (in words),T76A EphA4 AP mutant,severely impair
same,effect of mutation on ephrin-A5 binding (in words),D123A EphA4 AP mutant,also affect ephrin-A5 binding
same,effect of mutation on ephrin-A5 binding (in words),R134A EphA4 AP mutant,severely impair
same,effect of mutation on ephrin-A5 binding (in words),I131A EphA4 AP mutant,severely impair
same,effect of mutation on ephrin-A5 binding (in words),T41A EphA4 AP mutant,do not substantially affect; also recorded: does not affect ephrin-A5 binding
same,effect of mutation on ephrin-A5 binding (in words),I31A EphA4 AP mutant,also affect ephrin-A5 binding
same,effect of mutation on ephrin-A5 binding (in words),Q43A EphA4 AP mutant,also affect ephrin-A5 binding
same,effect of mutation on ephrin-A5 binding (in words),F126A EphA4 AP mutant,severely impair
